Data reported in ChEMBL document CHEMBL1641478, “Structural and biochemical study on the inhibitory activity of derivatives of 5-nitro-furan-2-carboxylic acid for RNase H function of HIV-1 reverse transcriptase” (Bioorg Med Chem, 2011).

How the values were obtained:
[1] = target: Human immunodeficiency virus type 1 reverse transcriptase (Human immunodeficiency virus 1, UniProt Q72547); assay: Inhibition RNase H activity of HIV1 reverse transcriptase expressed in Escherichia coli stain BL21(DE3)pLysS
Outline: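 His-tagged p66/p51 RT expressed in E. coli BL21(DE3)pLysS with 1 mM IPTG for 3 h. Substrate: 18-mer RNA labelled with 3′-FAM, annealed to complementary DNA carrying a 5′-BHQ quencher. Reaction used 100 ng RT at 37 °C, with cleavage followed in real time by fluorescence at 488 nm every 150 s. IC50 taken as the concentration halving the cleavage rate relative to control.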

[2] = Cytotoxicity against human 293T cells after 3 days by MTT assay; assay type: cell-based, HEK-293T; details: for CC50 at 72 h: 293T cells; for CC50: hek-293t, 72 h
Outline: (§1)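 Cells in RPMI-1640 with 10% FBS: MT-4 seeded at 4 × 10⁵/mL, 293T at 2 × 10⁵/mL. Compound final concentrations 100, 50, 25 and 12.5 µM, 1% DMSO final, plus an untreated control. Incubated 3 days at 37 °C in 5% CO₂. MTT added for 1 h, then solubilized overnight at 4 °C and read at OD570/690. CC50 derived only when viability fell below 50% at 100 µM.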

[3] = (§2) Cytotoxicity against human MT4 cells after 3 days by MTT assay; assay type: cell-based; details: MT4 cells; outline: as §1
[4] = test system: MT4; assay: as §2; assay type: cell-based; details: mt4, 72 h; outline: as §1

SMILES | IC50 [1] [µM] | CC50 at 72 h [2] [µM] | CC50 at 72 h [3] [µM] | CC50 [2] | CC50 [4]
CC(C)(C)N(Cc1ccccc1)C(=O)COC(=O)c1ccc([N+](=O)[O-])o1 | 0.9 | > 100 | > 100 |  | 
CC(C)OC(=O)COC(=O)c1ccc([N+](=O)[O-])o1 | 13.2 | > 100 | > 100 |  | 
CCC(C)(C)NC(=O)COC(=O)c1ccc([N+](=O)[O-])o1 | 5.8 | > 100 | > 100 |  | 
CC(C)(Cc1ccccc1)NC(=O)COC(=O)c1ccc([N+](=O)[O-])o1 | 4.3 | > 100 | > 100 |  | 
O=C(COC(=O)c1ccc([N+](=O)[O-])o1)NCC1CCCO1 (stereo not given) | 4.2 | > 100 | > 100 |  | 
O=C(COC(=O)c1ccc([N+](=O)[O-])o1)NC1Cc2ccccc2C1 | 5.5 | > 100 | > 100 |  | 
O=C(COC(=O)c1ccc([N+](=O)[O-])o1)NC1CCc2ccccc21 (stereo not given) | 6.1 | > 100 | > 100 |  | 
O=C(COC(=O)c1ccc([N+](=O)[O-])o1)NC1CCCc2ccccc21 (stereo not given) | 4.3 | > 100 | > 100 |  | 
CC(C)(C)N(CCC(=O)c1ccccc1)C(=O)COC(=O)c1ccc([N+](=O)[O-])o1 | > 50 |  |  | Not Active | Not Active
CC(C)(C)N(Cc1ccc([N+](=O)[O-])cc1)C(=O)COC(=O)c1ccc([N+](=O)[O-])o1 | 6.9 | > 100 | > 100 |  | 
CC(C)(C)N(Cc1cccc([N+](=O)[O-])c1)C(=O)COC(=O)c1ccc([N+](=O)[O-])o1 | 9.8 | 78 | > 100 |  | 
CC(=O)Oc1ccc(CN(C(=O)COC(=O)c2ccc([N+](=O)[O-])o2)C(C)(C)C)cc1 | 8.7 | > 100 | > 100 |  | 
CC(=O)Oc1ccccc1CN(C(=O)COC(=O)c1ccc([N+](=O)[O-])o1)C(C)(C)C | 12.8 | > 100 | > 100 |  | 
COc1ccc(CN(C(=O)COC(=O)c2ccc([N+](=O)[O-])o2)C(C)(C)C)cc1 | 7.5 | > 100 | > 100 |  | 
CC(C)(C)N(Cc1ccc(OCc2ccccc2)cc1)C(=O)COC(=O)c1ccc([N+](=O)[O-])o1 | > 50 |  |  | Not Active | Not Active
CC(C)(C)N(Cc1ccc(F)cc1)C(=O)COC(=O)c1ccc([N+](=O)[O-])o1 | 8.5 | > 100 | > 100 |  | 
CC(C)(C)N(Cc1ccc(C(F)(F)F)cc1)C(=O)COC(=O)c1ccc([N+](=O)[O-])o1 | 8 | 36 | 71 |  | 
CC(C)(C)N(Cc1cccc(C(F)(F)F)c1)C(=O)COC(=O)c1ccc([N+](=O)[O-])o1 | 8.5 | 68 | > 100 |  | 

SMILES | IC50 [1] [µM] | CC50 at 72 h [2] [µM] | CC50 at 72 h [3] [µM] | CC50 [2] | CC50 [4]
CC(C)(C)N(Cc1c(F)c(F)c(F)c(F)c1F)C(=O)COC(=O)c1ccc([N+](=O)[O-])o1 | 6.8 | 83 | > 100 |  | 
CC(C)(C)C(=O)COC(=O)c1ccc([N+](=O)[O-])o1 | 21.9 | > 100 | > 100 |  | 
CC(C)(C)NC(=O)COC(=O)c1ccc([N+](=O)[O-])cc1 | > 50 |  |  |  | 
CC(C)(C)N(Cc1ccccc1)C(=O)COC(=O)c1ccco1 | > 50 |  |  |  | 
CC(C)(C)NC(=O)COC(=O)c1ccc(C(=O)c2ccccc2)o1 | > 50 |  |  |  | 
CC(C)(C)NC(=O)COC(=O)c1ccno1 | > 50 |  |  |  | 
CC(C)(C)NC(=O)COC(=O)c1ccc(-c2cccc([N+](=O)[O-])c2)o1 | > 50 |  |  |  | 
CC(C)(C)NC(=O)COC(=O)c1ccc(-c2ccc([N+](=O)[O-])cc2)o1 | > 50 |  |  |  | 
CC(C)(C)NC(=O)COC(=O)c1ccc([N+](=O)[O-])s1 | 2.8 | > 100 | > 100 |  | 
CCC(C)(C)NC(=O)COC(=O)c1ccc([N+](=O)[O-])s1 | 5.8 |  |  |  | 
CCC(C)(C)N(Cc1cccc([N+](=O)[O-])c1)C(=O)COC(=O)c1ccc([N+](=O)[O-])s1 | 25.8 |  |  |  | 
CC(=O)COC(=O)c1ccc([N+](=O)[O-])s1 | 9.5 |  |  |  | 
CC(C)(C)C(=O)COC(=O)c1ccc([N+](=O)[O-])s1 | 5.7 |  |  |  | 
COC(=O)CNC(=O)c1ccc([N+](=O)[O-])o1 | > 50 |  |  |  | 
CCOC(=O)[C@H](C)NC(=O)c1ccc([N+](=O)[O-])o1 | > 50 |  |  |  | 
CCOC(=O)[C@H](Cc1ccccc1)NC(=O)c1ccc([N+](=O)[O-])o1 | > 50 |  |  |  | 
CCOC(=O)[C@H](Cc1ccc(O)cc1)NC(=O)c1ccc([N+](=O)[O-])o1 | > 50 |  |  |  | 
CCOC(=O)[C@@H](NC(=O)c1ccc([N+](=O)[O-])o1)c1ccccc1 | > 50 |  |  |  | 

Continued, in another order:

IC50 [1] [µM] | SMILES | CC50 at 72 h [2] [µM] | CC50 at 72 h [3] [µM] | CC50 [2] | CC50 [4]
18 | CC(C)(C)NC(=O)COC(=O)c1ccc([N+](=O)[O-])o1 | > 100 | > 100 |  | 
8.2 | CC(C)(NC(=O)COC(=O)c1ccc([N+](=O)[O-])o1)c1ccccc1 | > 100 | > 100 |  | 
14.2 | CC(C)(C)N(CCc1ccccc1)C(=O)COC(=O)c1ccc([N+](=O)[O-])o1 | 67 | > 100 |  | 
> 50 | CC(C)(C)N(CCCc1ccccc1)C(=O)COC(=O)c1ccc([N+](=O)[O-])o1 |  |  | Not Active | Not Active
9 | CC(C)(C)N(Cc1ccccc1C(F)(F)F)C(=O)COC(=O)c1ccc([N+](=O)[O-])o1 | 65 | 95 |  | 
7.7 | O=C(OCC(=O)N(Cc1ccccc1)CC1CCCO1)c1ccc([N+](=O)[O-])o1 (stereo not given) | > 100 | > 100 |  | 
5 | O=C(OCC(=O)N(Cc1ccc(O)cc1)CC1CCCO1)c1ccc([N+](=O)[O-])o1 (stereo not given) | > 100 | > 100 |  | 
7.1 | CC(=O)COC(=O)c1ccc([N+](=O)[O-])o1 | > 100 | > 100 |  | 
> 50 | CC(C)(C)NC(=O)COC(=O)c1ccccc1[N+](=O)[O-] |  |  |  | 
> 50 | CC(C)(C)NC(=O)COC(=O)c1cccc([N+](=O)[O-])c1 |  |  |  | 
> 50 | CC(C)(C)N(Cc1ccccc1)C(=O)COC(=O)c1cc([N+](=O)[O-])cc([N+](=O)[O-])c1 |  |  |  | 
> 50 | CC(C)(C)NC(=O)COC(=O)c1ccc(Br)o1 |  |  |  | 
> 50 | CC(C)(C)NC(=O)COC(=O)c1ccc(-c2ccccc2[N+](=O)[O-])o1 |  |  |  | 
33.5 | CCC(C)(C)N(Cc1ccc([N+](=O)[O-])cc1)C(=O)COC(=O)c1ccc([N+](=O)[O-])s1 |  |  |  | 
> 50 | CCOC(=O)[C@H](CC(C)C)NC(=O)c1ccc([N+](=O)[O-])o1 |  |  |  | 
2.1 | O=C(OCCc1ccc([N+](=O)[O-])cc1)c1ccc([N+](=O)[O-])o1 | 36 | 28 |  | 
2.7 | CN(OC(=O)c1ccc([N+](=O)[O-])o1)C(=O)c1ccc([N+](=O)[O-])o1 | > 100 | 86 |  | 
